Reference: ChEMBL document CHEMBL1133431, “1,3-Diarylcycloalkanopyrazoles and diphenyl hydrazides as selective inhibitors of cyclooxygenase-2” (Bioorg Med Chem Lett, 2000)

What was measured:
[1] = molecular target: Prostaglandin G/H synthase 1 (Homo sapiens, UniProt P23219); assay: Inhibitory activity against human prostaglandin G/H synthase 1 in platelet-rich plasma measured by the presence of thromboxane A2
Outline: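 Human peripheral blood drawn into heparin; platelet-rich plasma collected by centrifugation (200×g, 20 min, room temperature) and diluted 1:20 in 0.9% NaCl. Compound or vehicle preincubated 15 min at 37 °C, then stimulated with calcium ionophore A-23187 (free acid) for 15 min at 37 °C, then chilled on ice 5 min. Supernatant thromboxane B2 measured by radioimmunoassay.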

[2] = molecular target: T1, Prostaglandin G/H synthase 2 (Homo sapiens, UniProt P35354); assay: Inhibitory activity against human prostaglandin G/H synthase 2 in ECV-304 cells measured by the presence of PGE-2; format: cell-based
T1 sequence (P35354 whole entry): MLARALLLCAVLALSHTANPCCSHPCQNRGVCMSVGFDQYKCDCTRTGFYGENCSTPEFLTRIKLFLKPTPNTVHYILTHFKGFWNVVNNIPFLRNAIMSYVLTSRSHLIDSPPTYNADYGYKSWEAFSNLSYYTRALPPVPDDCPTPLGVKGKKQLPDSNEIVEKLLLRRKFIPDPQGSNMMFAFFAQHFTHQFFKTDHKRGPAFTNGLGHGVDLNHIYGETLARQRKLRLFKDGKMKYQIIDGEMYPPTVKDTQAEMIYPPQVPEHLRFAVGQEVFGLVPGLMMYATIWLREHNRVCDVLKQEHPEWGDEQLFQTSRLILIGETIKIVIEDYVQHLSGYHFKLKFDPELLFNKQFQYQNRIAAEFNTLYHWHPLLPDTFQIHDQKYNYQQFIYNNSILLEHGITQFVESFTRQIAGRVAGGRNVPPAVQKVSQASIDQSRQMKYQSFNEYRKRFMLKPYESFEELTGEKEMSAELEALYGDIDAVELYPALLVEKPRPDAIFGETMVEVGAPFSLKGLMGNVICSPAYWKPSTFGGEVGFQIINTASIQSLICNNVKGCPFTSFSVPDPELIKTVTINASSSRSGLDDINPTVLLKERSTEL

Chain of Prostaglandin G/H synthase 1 (P23219 whole entry): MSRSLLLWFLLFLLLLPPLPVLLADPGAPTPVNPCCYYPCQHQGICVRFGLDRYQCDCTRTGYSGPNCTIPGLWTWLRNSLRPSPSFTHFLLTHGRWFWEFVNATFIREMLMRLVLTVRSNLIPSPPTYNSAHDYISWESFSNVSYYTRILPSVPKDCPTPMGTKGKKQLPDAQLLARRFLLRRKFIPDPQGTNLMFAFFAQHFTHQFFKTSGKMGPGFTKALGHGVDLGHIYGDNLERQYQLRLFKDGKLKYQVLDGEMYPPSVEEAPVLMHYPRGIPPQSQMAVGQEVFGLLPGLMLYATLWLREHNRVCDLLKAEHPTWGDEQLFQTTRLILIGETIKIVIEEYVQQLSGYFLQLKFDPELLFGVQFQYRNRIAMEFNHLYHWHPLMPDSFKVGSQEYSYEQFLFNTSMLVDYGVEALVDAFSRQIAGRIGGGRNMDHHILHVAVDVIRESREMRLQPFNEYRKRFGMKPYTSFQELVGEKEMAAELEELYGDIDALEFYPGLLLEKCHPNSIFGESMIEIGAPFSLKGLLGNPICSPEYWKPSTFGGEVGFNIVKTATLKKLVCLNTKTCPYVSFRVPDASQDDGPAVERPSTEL

| Compound | IC50 [1] [µM] | IC50 [2] [µM] |
| --- | --- | --- |
| O=C(NNc1ccccc1)c1ccc(Cl)cc1 | > 10 | 0.33 |
| COc1ccc(-n2nc(-c3ccc(Cl)cc3)c3c2CCC(NOC(C)=O)C3)cc1 (configuration not stated) | > 10 | > 10 |
| COc1ccc(-n2nc(-c3ccc(Cl)cc3)c3c2CCC(N(O)C(C)=O)C3)cc1 (configuration not stated) | > 10 | 2.4 |
| COc1ccc(-n2nc(-c3ccc(Cl)cc3)c3c2CCC(O)C3)cc1 (configuration not stated) | > 10 | 0.46 |
| CS(=O)(=O)c1ccc(NNC(=O)c2ccccc2)cc1 | > 10 | > 10 |
| COc1ccc(NNC(=O)c2ccccc2)cc1 | > 10 | 0.18 |
| CS(=O)(=O)c1ccc(NNC(=O)c2ccc(Cl)cc2)cc1 | > 10 | > 10 |
| Cc1ccc(NNC(=O)c2ccc(Cl)cc2)cc1 | > 10 | 0.01 |
| Clc1ccc(-c2nn(-c3ccc(Cl)cc3)c3c2CCC3)cc1 | > 10 | > 10 |
| Cc1ccc(NNC(=O)c2ccccc2)cc1 | > 10 | 0.33 |
| O=C(NNc1ccc(Cl)cc1)c1ccccc1 | > 10 | 0.53 |
| COc1ccc(C(=O)NNc2ccc(Cl)cc2)cc1 | > 10 | 0.47 |
| O=C(NNc1ccccc1)c1ccccc1 | > 10 | 10 |
| COc1ccc(C(=O)NNc2ccccc2)cc1 | > 10 | > 10 |
| CS(=O)(=O)c1ccc(-n2nc(-c3ccc(Cl)cc3)c3c2CCCC3)cc1 | > 10 | > 10 |
| Cc1ccc(-n2nc(-c3ccc(Cl)cc3)c3c2CCCCC3)cc1 | > 10 | – |
| O=C(NNc1ccc(Cl)cc1)c1ccc(Cl)cc1 | > 10 | 0.34 |
| CS(=O)(=O)c1ccc(-n2nc(-c3ccc(Cl)cc3)c3c2CCCCC3)cc1 | – | > 10 |
| COc1ccc(NNC(=O)c2ccc(Cl)cc2)cc1 | > 10 | 0.13 |
| Clc1ccc(-c2nn(-c3ccc(Cl)cc3)c3c2CCCCC3)cc1 | > 10 | – |
| COc1ccc(-n2nc(-c3ccc(Cl)cc3)c3c2CCCCC3)cc1 | > 10 | – |
| COc1ccc(-n2nc(-c3ccc(Cl)cc3)c3c2CCC(F)C3)cc1 (configuration not stated) | > 10 | – |
| CS(=O)(=O)c1ccc(-n2nc(-c3ccc(F)cc3)c3c2CCCC3)cc1 | > 10 | > 10 |
| c1ccc(-c2nn(-c3ccccc3)c3c2CCC3)cc1 | > 10 | – |
